{"source": "paper PMC5722212", "about": "(Chemistry (Weinheim an der Bergstrasse, Germany), 2017)", "key": {"Akt": {"tested_on": "Akt", "experiment": "Western blot analysis of cytosolic Hsp90-dependent client protein Akt", "type": "cell-based", "settings": "geldanamycin 0.5 μM, 24 h; all cell lines", "outline": "(§1)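 MDA-MB-231 and PC3-MM2 (DMEM), SK-MEL-28 (EMEM) or A549 (F-12K) cells, each in medium with 10% FBS and penicillin/streptomycin, were seeded at 100,000 cells/mL and grown 24 h at 37°C, 5% CO2. Cells were then treated with test compound, geldanamycin (0.5 μM) or DMSO vehicle for 24 h. Cold-PBS harvest, lysis with protease inhibitors, BCA-equalised protein, reducing 10% gels, PVDF, HRP chemiluminescence; actin loading control.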"}, "Hsp70": {"tested_on": "Hsp70", "experiment": "Western blot analysis of Hsp70 induction", "type": "cell-based", "settings": "geldanamycin 0.5 μM, 24 h; all cell lines", "outline": "as §1"}}}
{"smiles": "COC1=C2C[C@@H](C)C[C@H](OC)[C@H](O)[C@@H](C)/C=C(\\C)[C@H](OC(N)=O)[C@@H](OC)/C=C\\C=C(/C)C(=O)NC(=CC1=O)C2=O", "note": "[geldanamycin]", "values": [{"measurement": "degradation of Akt", "setting": "Akt", "value": "induced the degradation of Akt"}, {"measurement": "levels of Hsp70", "setting": "Hsp70", "value": "increased the levels of Hsp70"}]}
